KDM4C inh – blocks human GASC-1 (KDM4C) demethylase activity | Q9H3R0 | GST-KDM4C 2-372, H3K9me3 peptide, LANCE TR-FRET | inhibition, % at 12.5 µM | 0.15% of 96,000 active;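 active means mean replicate inhibition above about 25%, with at least 55% of replicates also reaching it, limit read from the data, passing the limit was not always enough; inconclusive means only one of those two conditions met; inactive means neither condition met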
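reagent = H3K9me3 peptide substrate, Fe(II), 2-oxoglutarate | system = GST-tagged GASC-1 (JMJD2C) catalytic fragment, aa 2-372 | amount = enzyme final amount 10 nM | read-out = Fall in 671/618 emission ratio as inhibition | medium = HEPES buffer, pH 7.5, plus ascorbate | schedule = 30 min reaction, 60 min detection, RT | measured by = LANCE TR-FRET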
Pf Dd2 inh – blocks growth of Plasmodium falciparum Dd2 parasites | activity change, % at 10 µM | P. falciparum Dd2 growth, SYBR Green, 72 h; stronger effect = lower value | 2.3% of 94,000 active; in the data active means activity change below about -80%; inconclusive means no clear call, values can overlap the other calls
T cruzi growth-1 – blocks T. cruzi growth in NIH3T3 culture; T. cruzi beta-gal in NIH3T3, GalScreen luminescence, 90 h; inhibition, % at 8.34 µM; 5.9% of 77,000 active;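 active means mean inhibition above about 93%, with at least 55% of replicates each passing it, limit read from the data, passing the limit was not always enough; inconclusive means only one of those two conditions holds; inactive means neither condition holds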
IDH1 mut inh – IDH1 R132H (human) inhibition; O75874; IDH1 R132H reductase, diaphorase/resazurin fluorescence, 60 min; inhibition, % at 10 µM; 0.18% of 70,000 active; AID 624101; in the data active means inhibition above about 34%; inconclusive means no clear call, values can overlap the other calls; inactive means below about 11%;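 further: 0% = DMSO and 100% = no enzyme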
Target sequence (O75874 whole entry R132H): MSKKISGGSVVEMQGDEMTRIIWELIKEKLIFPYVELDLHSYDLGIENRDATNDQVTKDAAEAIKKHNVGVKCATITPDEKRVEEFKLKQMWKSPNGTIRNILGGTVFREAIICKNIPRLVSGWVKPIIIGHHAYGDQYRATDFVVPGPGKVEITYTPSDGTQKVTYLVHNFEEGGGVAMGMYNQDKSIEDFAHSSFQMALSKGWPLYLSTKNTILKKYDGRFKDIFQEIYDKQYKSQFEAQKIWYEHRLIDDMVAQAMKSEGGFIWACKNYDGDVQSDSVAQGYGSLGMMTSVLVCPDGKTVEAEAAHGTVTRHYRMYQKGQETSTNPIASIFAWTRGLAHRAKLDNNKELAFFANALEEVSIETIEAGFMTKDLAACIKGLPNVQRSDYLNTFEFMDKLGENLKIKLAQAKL
T cruzi growth-2 – inhibitors of T. cruzi proliferation; 72% of 5,600 active; shares compounds with T cruzi growth-1; T. cruzi beta-gal in NIH3T3, GalScreen luminescence, 90 h; inhibition, % at 8.35 µM; AID 651739;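 active means mean replicate inhibition above about 95% and at least 55% of replicates individually reaching it, limit read from the data; inconclusive means only one of the two criteria is met; inactive means neither criterion is met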
T cruzi growth-3 – Trypanosoma cruzi proliferation inhibition | T. cruzi beta-gal in NIH3T3, GalScreen luminescence, 90 h | 21% of 5,600 active | shares compounds with T cruzi growth-1 | inhibition, % at 2.09 µM;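 active means mean inhibition above about 95%, with at least 55% of replicates also reaching it, limit read from the data; inconclusive means meets just one of the two conditions; inactive means meets neither condition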;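 further: plate controls were neutral control median for no effect and positive control median for full effect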
3T3 cytotox – NIH/3T3 (mouse) viability loss | NIH/3T3 viability, CellTiter-Glo ATP luminescence, 90 h | AID 651742 | shares compounds with T cruzi growth-1 | cytotoxicity (signal decrease), % at 8.35 µM | 14% of 5,600 active;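 active means mean signal decrease across replicates above about 35% based on untreated-well scatter, with enough replicates individually passing, limit read from the data; inconclusive means no rule stated though some were filed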;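 further: 0% = median of neutral control wells and 100% = median of positive control wells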
NIH3T3 tox 2 – cytotoxicity in mouse NIH/3T3 fibroblasts; shares compounds with T cruzi growth-1; inhibition, % at 24.9 µM; NIH/3T3 viability, CellTiter-Glo ATP luminescence, 90 h; 56% of 5,600 active; AID 651744;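 active means mean loss of cell viability signal at or above a set limit, and enough replicates individually reaching it; inconclusive means meets only the mean limit or only the replicate share; inactive means meets neither condition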;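 further: 0% = median of neutral control wells and 100% = median of positive control wells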
Starred values were filed as active, the others as inactive; ? = inconclusive; . = not tested or not shown; ! = a repeat was not active. A selection: hits, their analogues and other compounds. The true share with any hit is near 5.9%.

SMILES	KDM4C inh	Pf Dd2 inh	T cruzi growth-1	IDH1 mut inh	T cruzi growth-2	T cruzi growth-3	3T3 cytotox	NIH3T3 tox 2
O=C(Nc1cccc(F)c1)N1CCCCN2[C@H](CO)[C@H](c3ccc(C#Cc4cccnc4)cc3)[C@@H]2C1	-1.9	-71.5	41.2	.	.	.	.	.
Fc1ccccc1-c1nnc(SCc2nc3ccccc3[nH]2)n1-c1ccccc1	.	.	.	-0.1	.	.	.	.
CN(C)C(=O)c1cccc(-c2ccc3c(c2)[C@@H]2[C@@H](CCN2C(=O)C2CC2)[C@@H](CO)N3)c1	2.2	-26.9	106.2*	.	98.8*	77.1	-3.8	-1.4
COC(=O)c1ccc(Cl)c(NC(=O)COc2ccc(OC)cc2)c1	.	.	.	-0.2	.	.	.	.
COC(=O)c1ccc(OCC(O)Cn2c(C)nc3ccccc32)cc1 (stereo not given)	.	.	.	-0.3	.	.	.	.
C[C@@H]1CN([C@H](C)CO)C(=O)Cc2cc(NS(=O)(=O)c3ccc(Cl)cc3)ccc2O[C@H]1CN(C)Cc1ccc(Oc2ccccc2)cc1	-1.3	-5.1	46.8	0.4	.	.	.	.
COc1ccc(NC(=O)Nc2ccc3c(c2)C(=O)N([C@H](C)CO)C[C@@H](C)[C@@H](CN(C)Cc2ccccc2)OCCCC[C@H](C)O3)cc1	2.0	-62.2	103.0*	0.8	107.7*	68.4	-3.3	59.5*
COc1cc2c(c(OC)c1OC)c(=O)c1ccccc1n2C	.	.	.	-0.5	.	.	.	.
Cc1ccc(S(=O)(=O)Nc2ccc3c(c2)C(=O)N([C@H](C)CO)C[C@@H](C)[C@@H](CN(C)S(=O)(=O)c2ccc(F)cc2)OCCCC[C@H](C)O3)cc1	-0.1	-55.5	.	-0.7	.	.	.	.
COc1ccccc1-c1ccc2c(c1)O[C@H](CN(C)S(=O)(=O)c1ccccc1)[C@@H](C)CN([C@H](C)CO)S2(=O)=O	.	-64.6	85.7	-0.1	.	.	.	.
CCCC#Cc1ccc2c(c1)O[C@H](CN(C)Cc1ccccn1)[C@H](C)CN([C@@H](C)CO)S2(=O)=O	2.0	.	58.7	-3.2	.	.	.	.
C[C@H](CO)N1C[C@H](C)[C@@H](CN(C)C)Oc2cc(-c3ccncc3)ccc2S1(=O)=O	-0.6	-2.5	105.8*	0.8	89.3	24.1	13.1	?
COCC#Cc1ccc2c(c1)O[C@@H](CN(C)Cc1ccncc1)[C@H](C)CN([C@@H](C)CO)S2(=O)=O	2.4	-7.8	?	3.5	93.6	96.8*	2.0	65.0*
COc1ccc(-c2cnc3c(c2)C(=O)N([C@@H](C)CO)C[C@H](C)[C@H](CN(C)C(=O)CN(C)C)O3)cc1	-1.5	25.6	49.3	0.4	.	.	.	.
O=C(C[C@@H]1CC[C@@H]2[C@H](COC[C@H](O)CN2Cc2ccc(Oc3ccccc3)cc2)O1)Nc1nccs1	-1.6	-1.6	133.1*	.	100.4*	-0.2	-24.7	11.1
C[C@@H]1CCCCO[C@@H](CN(C)C(=O)CCC(F)(F)F)[C@@H](C)CN([C@H](C)CO)C(=O)c2cc(N(C)C)ccc2O1	2.2	-14.2	98.9*!	-3.0	60.7	10.1	0.8	-51.8
C[C@H](CO)N1C[C@H](C)[C@H](CN(C)C(=O)Nc2ccccc2)Oc2c(NC(=O)Nc3cccc4ccccc34)cccc2C1=O	1.2	-24.2	110.0*	0.3	107.3*	80.8	8.1	41.4*
COc1ccc(NC(=O)c2ccc(N(C)S(=O)(=O)c3ccc(OC)c(OC)c3)cc2)c(OC)c1	.	.	.	-0.4	.	.	.	.
C[C@@H]1CN([C@H](C)CO)S(=O)(=O)c2ccc(-c3cccc(C#N)c3)cc2O[C@H]1CN(C)C(=O)Nc1ccccc1F	0.8	-51.6	87.8	-0.6	.	.	.	.
COc1cccc(-c2ccc3c(c2)O[C@H](CN(C)Cc2cccnc2)[C@@H](C)CN([C@H](C)CO)S3(=O)=O)c1	6.9	-48.7	113.0*	-0.4	98.0*	108.3*	64.0*	85.6*
C[C@H](CO)N1C[C@H](C)[C@@H](CN(C)CC2CC2)Oc2ccc(NS(=O)(=O)c3cccs3)cc2C1=O	-0.3	4.8	23.8	-0.2	.	.	.	.
Cc1cc(C(=O)Nc2cccc3c2O[C@H](CN(C)C)[C@@H](C)CN([C@@H](C)CO)C3=O)n(C)n1	0.4	10.2	101.4*	.	10.2	24.1	-1.1	4.6
O=S(=O)(Cc1ccccc1)N1CCCCN2[C@H](CO)[C@H](c3ccc(C#Cc4ccccc4)cc3)[C@@H]2C1	-2.8	-75.6	106.2*	.	103.5*	107.9*	18.2	65.9*
C[C@H](CO)N1C[C@H](C)[C@@H](CN(C)C(=O)Cc2ccncc2)Oc2ncc(C#Cc3ccccc3F)cc2C1=O	0.8	-77.5	?	.	111.6*	63.2	18.1	?
C[C@@H]1CCCCO[C@@H](CN(C)Cc2ccc(C(F)(F)F)cc2)[C@@H](C)CN([C@H](C)CO)C(=O)c2cc(NC(=O)C3CCCCC3)ccc2O1	-1.5	38.5	70.1	-0.6	.	.	.	.
SMILES	KDM4C inh	Pf Dd2 inh	T cruzi growth-1	IDH1 mut inh	T cruzi growth-2	T cruzi growth-3	3T3 cytotox	NIH3T3 tox 2
COc1ccc(S(=O)(=O)N(C)C[C@@H]2Oc3ncc(C#Cc4ccc(C(F)(F)F)cc4)cc3C(=O)N([C@H](C)CO)C[C@@H]2C)cc1	-5.5	-73.5	15.9	-0.2	.	.	.	.
CC(C)C(C(=O)O)N1C(=O)/C(=C/c2ccccc2)SC1=S (stereo not given)	.	.	.	0.8	.	.	.	.
Cc1ccc(NS(=O)(=O)c2cc(C(=O)NCC3CCCO3)ccc2Cl)cc1C (stereo not given)	.	.	.	-1.7	.	.	.	.
O=C(Nc1ccc(Cl)cc1)c1ccccc1NS(=O)(=O)c1cccc2cccnc12	.	.	.	-1.1	.	.	.	.
COc1ccc(S(=O)(=O)N(C)C[C@@H]2Oc3ncc(C#Cc4cccc(F)c4)cc3C(=O)N([C@H](C)CO)C[C@@H]2C)cc1	-3.2	-77.1	?	-0.1	106.9*	76.8	30.3	48.2*
COc1ccc(CN(C)C[C@H]2OCCCC[C@H](C)Oc3ccc(NC(=O)Nc4ccc5c(c4)OCO5)cc3C(=O)N([C@@H](C)CO)C[C@@H]2C)cc1	1.8	-50.6	105.5*	-0.1	101.0*	81.1	24.7	104.4*
Cc1ccc([N+](=O)[O-])cc1NC(=O)CN(C)S(=O)(=O)c1cc(Cl)ccc1Cl	.	.	.	0.7	.	.	.	.
